Assay outcomes deposited in PubChem by Broad Institute.
In the library only some 2.9% were active in any assay of this set; here they are far more common.
Ecoli rRNA inh = inhibits bacterial ribosomal RNA function over humanized ribosomes; hit rate 1.6% among 350,000; GFP signal change (wild-type ribosome), % (no concentration beside the values); E. coli WT GFP vs humanized-ribosome RFP mutants, fluorescence, 24 h; active compounds read low; DMSO median 0, no signal -100;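 active = significant combined selectivity score with lowered wild-type GFP, culture density cut under 30%, mutant RFP and density less affected; inactive = any of these conditions unmet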
Cneo AK release = causes C. neoformans cell lysis. adenylate kinase release luminescence, 4 h; normalised: neutral wells 0, clomiphene wells 100. lysis activity, % at 15 µM. hit rate 0.2% among 360,000;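 active = mean lysis activity across replicates of at least 80%, whatever share of replicates individually reach that level; inactive = mean lysis activity below 80%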
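Material: C. neoformans cells; Schedule: 4 h static compound exposure, 37 °C, read 1 h post-reagent; Measured by: adenylate kinase release luminescence; Read-out: signal increase indicating cell lysis; Controls: Clomiphene as positive lysis control.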
FGF22 binding = shifts melting point of recombinant human FGF22; Q9HCT0; recombinant FGF22 thermal shift, SYPRO orange fluorescence; percent of sucrose octasulfate shift, DMSO zero; activity (Tm shift, normalised), % at 9.99 µM; hit rate 1.5% among 340,000; AID 651658;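 active = mean Tm shift, scaled 0 neutral to 100 positive control, at about 1.3% or above, every replicate too, limit read from the data; inconclusive = no clear call, values can overlap the other calls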
Target sequence (Q9HCT0 whole entry, looked up): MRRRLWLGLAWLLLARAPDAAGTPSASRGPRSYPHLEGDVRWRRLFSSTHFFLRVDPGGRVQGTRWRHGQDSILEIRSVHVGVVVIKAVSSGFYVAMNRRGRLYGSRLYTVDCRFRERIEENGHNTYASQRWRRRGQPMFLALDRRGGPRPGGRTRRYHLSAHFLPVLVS
Vif imaging = inhibitors of HIV Vif; HEK293T cells, Vif self-association by quenched fluorescence, imaging, 24 h; inhibition, % at 7.49 µM; hit rate 0.35% among 340,000; in the data active = inhibition above about 50%, passing the limit was not always enough; inconclusive = no clear call, values can overlap the other calls; inactive = below about 31%
PglD DTNB = PglD (C. jejuni) enzyme inhibition; purified PglD enzyme, DTNB colorimetric CoA detection; inhibition, % at 12.5 µM; hit rate 0.098% among 360,000; in the data active = inhibition above about 16%, passing the limit was not always enough; inconclusive = no clear call, values can overlap the other calls
PGC1a acetyl inh = lowers PGC1a acetylation signal in U2OS cells; AlphaScreen anti-acetyl-lysine; with virally co-expressed GCN5 acetyltransferase; inhibition, % at 15.6 µM; hit rate 0.17% among 350,000; AID 651687;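 active = every replicate shows inhibition of at least 40%; inconclusive = mean inhibition at least 40% but some replicate below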;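 also: 0% = neutral control wells and 100% = positive control wells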
The depositor's hits bear a star; ? = inconclusive; . = not tested or not shown.

SMILES | Ecoli rRNA inh | Cneo AK release | FGF22 binding | Vif imaging | PglD DTNB | PGC1a acetyl inh
O=C(C[C@@H]1CC[C@@H](NC(=O)Nc2cccc(F)c2)[C@H](CO)O1)NCC1CCCCC1 | -6.6 | -0.8 | 0.1 | . | 3.1 | 5.2
CCOc1ccccc1/C=C/C(=O)c1ccc(Cl)cc1 | -26.9* | . | 0.5 | -0.2 | . | .
Cc1cc(CNC(=O)COc2ccc(C)c(C)c2)c2ccccc2n1 | -24.9* | 2.4 | 0.4 | -14.7 | -10.2 | -0.5
CCC(=O)Nc1cc(SCCO)cc([N+](=O)[O-])c1 | . | 3.1 | . | ? | -2.2 | 0.2
O=C(CCCc1nc2ccccc2s1)N1CCN(c2ccccc2F)CC1 | -24.2 | . | 0.2 | 2.7 | . | -2.9
Cc1ccc(NC(=O)C2CCCN2C(=O)NC2CCCCC2)cc1C (stereo not drawn) | 19.1 | . | 0.3 | . | . | -2.2
CCOC(=O)C1=C(C)N(CCO)C(=O)NC1c1ccccc1 (stereo not drawn) | 12.1 | 2.3 | -0.1 | 63.2* | -8.4 | -13.8
CO[C@H]1CN(C)C(=O)c2cc(NS(C)(=O)=O)ccc2OC[C@@H](C)N(CC2CCCCC2)C[C@H]1C | -0.1 | 49.0 | -0.6 | . | -2.2 | 8.3
Cc1ccc(-n2cccc2C(=O)NS(=O)(=O)c2ccc(C)cc2)cc1 | 10.9 | 4.1 | -0.1 | 11.9 | -1.5 | 1.7
COc1ccc2c3c(n(C)c2c1)[C@H](CO)N(Cc1cccc(F)c1)CC31CCN(C)CC1 | 0.6 | . | -0.1 | . | . | -12.2
Cc1cccc(CN2C(=O)c3ccccc3Sc3ccc(C(=O)O)cc32)c1 | -20.9* | -2.3 | 0.3 | -3.6 | 4.0 | 35.4
COc1cc(COCC(O)CN2CCN(Cc3ccccc3)CC2)cc(OC)c1OC (stereo not drawn) | 10.2 | . | 43.6* | 1.3 | . | .
O=C(N[C@H]1C=C[C@@H](CC(=O)N2CCCCC2)O[C@H]1CO)c1ccc2c(c1)OCO2 | 0.9 | -3.5 | -0.1 | . | 15.8* | 7.3
Cc1ccc(NC(=O)c2sc3ncn(CC(=O)N4CCN(c5ccccn5)CC4)c(=O)c3c2C)cc1Cl | 11.9 | 2.0 | 0.0 | -8.0 | 1.4 | 0.6
CCn1c(SCC(=O)c2ccc(O)c(O)c2)nnc1-c1ccccc1OC | . | 0.6 | . | . | -3.6 | -3.7
O=C(CSCc1nc2c(nnn2Cc2ccc(F)cc2)c(=O)[nH]1)Nc1c(Cl)cc(Cl)cc1Cl | . | . | 43.3* | -1.9 | . | 0.7
COCC(=O)N1CCC2(CC1)CN(C(=O)NC1CCCC1)[C@H](CO)c1c2c2ccc(OC)cc2n1C | -1.9 | . | -0.1 | . | . | 11.7
Cc1noc(C)c1S(=O)(=O)Nc1ccc2c(c1)C(=O)N([C@H](C)CO)C[C@H](C)[C@@H](CN(C)Cc1ccc(-c3ccccc3)cc1)O2 | 2.9 | -1.6 | -0.1 | . | 3.4 | 6.2
Cc1ccc(-c2csc3ncnc(OCC(=O)NC(=O)NCc4ccco4)c23)cc1 | -29.0* | 0.2 | -0.1 | . | 9.3 | 0.8
COc1ccccc1-c1noc(CSc2nc(N)cc(=O)[nH]2)n1 | 7.2 | -0.1 | 43.0* | 16.0 | 1.6 | 10.3
COCCNC(=O)C[C@@H]1C[C@H]2c3cc(NC(=O)Nc4ccccc4F)ccc3O[C@H]2[C@@H](CO)O1 | 0.9 | 1.0 | -0.2 | . | 6.0 | -2.7
C[C@@H]1CN([C@@H](C)CO)C(=O)Cc2cc(NC(=O)Nc3ccc(C(F)(F)F)cc3)ccc2O[C@H]1CN(C)S(=O)(=O)c1ccccc1 | -2.8 | . | -0.6 | . | . | 9.0
COc1cc(C(=S)N2CCOCC2)ccc1OC(=O)/C=C/c1ccco1 | -6.3 | . | 43.1* | 0.0 | . | .
CC(C)NC(=O)Nc1ccc2c(c1)CC(=O)N([C@@H](C)CO)C[C@@H](C)[C@@H](CN(C)Cc1ccc(Oc3ccccc3)cc1)O2 | -2.6 | 109.2* | -0.2 | . | 6.3 | -20.7
O=C(O)c1cc(Nc2cc(Cl)c3nonc3c2[N+](=O)[O-])ccc1O | -11.4 | -1.8 | 1.8* | 15.4 | 1.6 | 17.4
SMILES | Ecoli rRNA inh | Cneo AK release | FGF22 binding | Vif imaging | PglD DTNB | PGC1a acetyl inh
O=C(NCCC1=CCCCC1)Nc1ccc2nsnc2c1 | -1.4 | . | 42.9* | -1.0 | . | .
CCC(=O)N1C[C@@H]2[C@H](c3ccccc31)[C@H](CO)N2C(=O)CC | 4.2 | -3.5 | -0.8 | . | 6.6 | -5.6
Cn1nnnc1SCC(=O)NNC(=O)c1ccc(Cl)cc1 | 6.9 | . | 44.0* | 3.4 | . | 9.3
Clc1cccc(Cc2c(-c3ccco3)nc3ccc(Cl)cn23)c1 | -4.1 | 0.8 | 1.7* | . | -3.4 | -3.3
Cc1noc(C)c1NC(=O)N[C@@H]1CC[C@@H](CC(=O)NCc2ccc(Cl)c(Cl)c2)O[C@@H]1CO | -0.6 | 1.1 | 0.1 | . | 0.2 | 5.6
CCn1cc(CN2N=C(C)CC2c2ccccc2)c(C)n1 (stereo not drawn) | 7.5 | 3.4 | 44.0* | 3.8 | -11.9 | .
Cc1ccc(S(=O)(=O)N[C@H]2C=C[C@H](CC(=O)NCc3ccc(Cl)c(Cl)c3)O[C@H]2CO)cc1 | -7.5 | 2.4 | 0.0 | . | -1.0 | -2.7
O=C1C=C(NCCc2cc(Br)c(O)c(Br)c2)C(=O)c2ncccc21 | -26.5* | . | -0.1 | 23.5 | . | .
O=C(C[C@H]1C[C@H]2c3cc(NC(=O)NC4CCCCC4)ccc3O[C@H]2[C@@H](CO)O1)NC1CCCCC1 | 2.4 | . | 0.5 | . | . | 6.7
Cc1ccc2nc(-c3cccs3)oc(=O)c2c1 | . | -0.3 | 43.4* | -12.0 | -0.5 | 1.5
O=C(C[C@@H]1CC[C@H](NC(=O)C2CCOCC2)[C@H](CO)O1)Nc1ccccc1 | 1.4 | . | . | . | . | -7.1
CC(=O)Nc1ccc2c(c1)C(=O)N(C)C[C@@H](C)[C@@H](CN(C)S(C)(=O)=O)O2 | 0.8 | . | . | . | . | .
O=C(Nc1ccccc1)C1CCCN(C(=O)c2ccc(Cl)cc2)C1 (stereo not drawn) | . | . | 43.0* | 1.9 | . | .
NC(=O)CNc1ncc(C(F)(F)F)cc1Cl | 11.9 | 1.2 | 0.2 | 15.0 | -4.6 | 0.9
C[C@@H]1CN([C@H](C)CO)C(=O)c2cc(NC(=O)Nc3cccc4ccccc34)ccc2O[C@H]1CN(C)C(=O)Nc1ccc(C(F)(F)F)cc1 | -2.4 | 103.1* | 0.6 | . | 4.0 | 6.4
CC12CCC3c4ccccc4CCC3(CO1)C2 (stereo not drawn) | -2.9 | 0.3 | 43.0* | 2.2 | -0.6 | -0.4
COc1ccc(NC(=O)Nc2ccc3c(c2)C(=O)N([C@H](C)CO)C[C@H](C)[C@H](CN(C)C(=O)Nc2ccc4c(c2)OCO4)OCCCC[C@H](C)O3)cc1 | 2.3 | 1.9 | -0.2 | . | -2.0 | -5.4
COCCN(C(=O)CNC(=O)c1ccco1)C(C(=O)NC1CCCC1)c1cccc(OC)c1 (stereo not drawn) | 4.3 | -1.7 | 0.1 | 51.9* | 1.1 | -0.8
COc1ccc(C(=O)NCCc2c[nH]c3ccccc23)cc1 | -9.6 | 5.2 | -0.1 | 0.8 | 3.7 | .
C[C@H]1CN([C@@H](C)CO)C(=O)c2cccc(NC(=O)Nc3cccc4ccccc34)c2O[C@H]1CN(C)C(=O)Nc1ccccc1 | -0.8 | 0.1 | 0.0 | . | 3.7 | 2.1
CC(C)(C)NC(=O)CSCc1c(Cl)cccc1Cl | -31.1* | . | 0.0 | . | . | .
Cc1noc(C)c1S(=O)(=O)N(C)C[C@@H]1Oc2c(NC(=O)c3cnccn3)cccc2C(=O)N([C@@H](C)CO)C[C@@H]1C | -3.5 | 114.0* | 0.1 | . | 4.2 | 2.1
COc1ccc(C(=O)NCC2CCN(C(=O)C(=O)c3cc4ccccc4o3)CC2)c(OC)c1 | -13.2* | . | 0.1 | . | . | .
